Measured values gathered from unrelated publications.
Lines come from different studies, so protocols differ.
Target: DNA-dependent protein kinase catalytic subunit (PRKDC, Homo sapiens, UniProt P78527)

| Structure (SMILES) | effect on | action | method | cell line | concentration | quantity | value |
| --- | --- | --- | --- | --- | --- | --- | --- |
| O=C(CSc1nc2nccnc2c(=O)n1CCc1ccccc1)Nc1nccs1 | enzyme activity | inhibitor | – | – | 10 µM | inhibition | 23% |
| C=CC(=O)Nc1cc(Nc2nccc(Nc3cc(Cl)c(F)cc3C(C)(C)O)n2)c(OC)cc1N1CC[C@@H](N(C)C)C1 | enzyme activity | inhibitor | – | – | 1 µM | inhibition | -1% |
| Cc1ccc(NC(=O)c2ccc(C)c(C(F)(F)F)c2)cc1C#Cc1nn(C2CCC(O)CC2)c2ncnc(N)c12 (stereo not drawn) | cell-free assay | – | – | – | 10 µM | remaining signal | 94% |
| CC(C)(C)c1nc(-c2cccc(NS(=O)(=O)c3c(F)cccc3F)c2F)c(-c2ccnc(N)n2)s1 | enzyme activity | inhibitor | radiometric | – | 1 µM | remaining activity | 92% |
| Cc1cc(NC(=O)c2cccc3cc(-c4cccc5[nH]nc(N)c45)ccc23)ccc1F | enzyme activity | inhibitor | – | – | 0.1 µM | activity vs control | 99% |
| Cc1ccc(C(=O)NCc2ccsc2)cc1C#Cc1cn(C(C)C)c2ncnc(N)c12 | enzyme activity | inhibitor | – | – | 1 µM | activity vs control | 95% |
| CC(C)(C)c1nc2c(s1)c1nc(N)ncc1c1ccc(NS(=O)(=O)c3c(F)cccc3F)c(F)c12 | enzyme activity | inhibitor | radiometric | – | 1 µM | remaining activity | 94% |
| COc1cc2ncnc(Nc3ccc(Oc4ccccc4)cc3C)c2cc1OC | enzyme activity | inhibitor | – | – | 1 µM | inhibition | 9% |
| CNc1cc(Oc2cc(C(=O)Nc3cc(N4CCN(C)CC4)cc(C(F)(F)F)c3)ccc2C)ncn1 | target engagement in cells | inhibitor | chemoproteomics | Huh-7 | 1 µM | inhibition | -44.8% |
| COc1cc2ncnc(Nc3ccc(Oc4ccccc4)c(C)c3C)c2cc1OC | enzyme activity | inhibitor | – | – | 1 µM | inhibition | 9% |
| Cc1cnc(NC2CCOCC2)nc1-n1cnc(C(=O)NC(CN)c2cc(F)cc(Cl)c2)c1 (stereo not drawn) | enzyme activity | inhibitor | radiometric | – | 1 µM | remaining activity | 119% |
| CS(=O)(=O)Nc1cccc(-c2csc(NC(=O)CSc3nc4nccnc4c(=O)n3CCc3ccccc3)n2)c1 | enzyme activity | inhibitor | – | – | 10 µM | inhibition | 12% |
